Source: ChEMBL document CHEMBL3593239, “PABA/NO lead optimization: Improved targeting of cytotoxicity to glutathione S-transferase P1-overexpressing cancer cells” (Bioorg Med Chem, 2015)
Activity calls are given as the source filed them. The rule behind the calls is not given here.

How the values were obtained:
[1] = Stability of the compound in phosphate buffer assessed as first-order initial rate constant for hydrolysis at pH 7.4 at 25 degC by HPLC trapping method; type: physicochemical
[2] = Stability of the compound in phosphate buffer assessed as first-order initial rate constant for hydrolysis at pH 7.4 at 37 degC by HPLC trapping method; type: physicochemical
[3] = Stability of the compound in phosphate buffer assessed as pseudo-first order rate constant at pH 7.4 at 37 degC by HPLC trapping method in presence of GSH; type: physicochemical
[4] = target: T1, Glutathione S-transferase P (Homo sapiens, UniProt P09211); assay: Prodrug conversion in phosphate buffer assessed as GSTP1 (unknown origin)-mediated nitric oxide release at 1 uM at pH 7.4 at 37 degC after 1 to 30 mins by LC/MS-MS analysis; type: ADME; conditions: pH 7.4, 1 µM
In short: (§1)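 Test compound at 1 µM reacted with 4 mM GSH containing 4 nM GSTP1 in 0.1 M phosphate, pH 7.4, at 37 °C. Products identified by LC–MS traces taken at 60 s and 30 min.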

[5] = target: T1, Glutathione S-transferase P; assay: Drug metabolism in phosphate buffer assessed as formation of GSTP1 (unknown origin)-mediated (S)-2-amino-5-((R)-1-(carboxymethylamino)-3-(4-cyano-5-(4-(methylamino)benzoyloxy)-2-nitrophenylthio)-1-oxopropan-2-ylamino)-5-oxopentanoic acid at 1 uM at pH 7.4 at 37 degC after 1 to 30 mins by LC-MS/MS analysis in presence of GSH; type: ADME; conditions: pH 7.4, 1 µM; in short: as §1
[6] = target: T1, Glutathione S-transferase P; assay: Prodrug conversion in phosphate buffer assessed as GSTP1 (unknown origin)-mediated nitric oxide release […] measured per mol of compound at pH 7.4 at 37 degC by chemiluminescence assay in presence of GSH; type: ADME
[7] = target: T2, Glutathione S-transferase A1 (Homo sapiens, UniProt P08263); assay: Drug metabolism in phosphate buffer assessed as ratio of GSTA1 (unknown origin)-mediated (S)-2-amino-5-((R)-1-(carboxymethylamino)-3-(4-cyano-5-hydroxy-2-nitrophenylthio)-1-oxopropan-2-ylamino)-5-oxopentanoic acid formation from nitric oxide release pathway to GSTA1 (unknown origin)-mediated (Z)-1-(4-cyano-5-hydroxy-2-nitrophenoxy)-3,3-dimethyltriaz-1-ene 2-oxide formation from nitric oxide retained pathway at 1 uM at pH 7.4 at 37 degC after 30 mins by LC-MS/MS analysis in presence of GSH; type: ADME; conditions: pH 7.4, 0.5 h
T2 sequence (P08263 whole entry): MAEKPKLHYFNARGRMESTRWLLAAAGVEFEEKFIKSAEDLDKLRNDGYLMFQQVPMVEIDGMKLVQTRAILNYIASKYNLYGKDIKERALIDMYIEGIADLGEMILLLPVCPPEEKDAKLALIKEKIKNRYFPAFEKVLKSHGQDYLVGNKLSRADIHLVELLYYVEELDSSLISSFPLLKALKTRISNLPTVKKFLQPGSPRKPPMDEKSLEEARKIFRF
In short: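 Products analysed by LC–MS. The ratio is the NO-release-pathway product over the NO-retained-pathway phenolic product.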

[8] = target: T1, Glutathione S-transferase P; assay: Drug metabolism in human HL-60 cells assessed as GSTP1-mediated metabolite formation at 1 uM after 10 mins by LC-MS/MS analysis; type: ADME, cell-based; conditions: hl-60, 10 min
In short: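 HL-60 cells plated in flasks and incubated overnight at 37 °C, then treated with 1 µM compound for varying times. Cells broken by two freeze (−80 °C)/thaw (37 °C) cycles in 0.1% formic acid/acetonitrile 3:7. Precipitate spun out at 14,000g for 15 min. Supernatant filtered and analysed by LC–MS/MS on C18 with acetonitrile/water/0.1% formic acid gradient and ESI-QTOF detection.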

HL-60 [9] = assay: Cytotoxicity against human HL60 cells assessed as growth inhibition after 72 hrs by MTT assay; type: functional, cell-based; conditions: HL-60, 72 h
In short: (§2)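 HL-60 and U937 cells from ATCC, grown per supplier protocol, seeded and exposed to increasing concentrations for 72 h. Viability was read with a Promega assay run per the manufacturer's protocol. Six repeats per concentration, three independent experiments. IC50 derived by curve fitting.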

U-937 = assay: Cytotoxicity against human U937 cells assessed as growth inhibition after 72 hrs by MTT assay; type: functional, cell-based; conditions: U-937, 72 h; in short: as §2
HL-60 [10] = assay: Induction of apoptosis in human HL60 cells assessed as activation of caspase 8 at 10 uM after 24 hrs by Western blot analysis; type: functional, cell-based
HL-60 [11] = assay: Induction of apoptosis in human HL60 cells assessed as activation of caspase 7 at 10 uM after 24 hrs by Western blot analysis; type: functional, cell-based
HL-60 [12] = assay: Induction of apoptosis in human HL60 cells assessed as cleavage of PARP at 10 uM after 24 hrs by Western blot analysis; type: functional, cell-based
HL-60 [13] = assay: Induction of SAPK/JNK phosphorylation in human HL-60 cells at 5 to 20 uM after 24 hrs by Western blot analysis

T1 sequence (P09211 whole entry): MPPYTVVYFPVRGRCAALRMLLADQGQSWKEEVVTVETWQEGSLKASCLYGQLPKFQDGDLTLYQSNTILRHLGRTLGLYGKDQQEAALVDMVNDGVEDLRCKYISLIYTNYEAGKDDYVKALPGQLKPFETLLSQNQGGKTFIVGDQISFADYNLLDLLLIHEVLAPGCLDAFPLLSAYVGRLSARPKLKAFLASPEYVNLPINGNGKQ

K [1]: 0.3 ×10⁻⁵ /s | K [2]: 1.1 ×10⁻⁴ /s | K [3]: 5.1 ×10⁻³ /s | Drug metabolism [4]: metabolite_detected | Drug metabolism [5]: metabolite_detected | NO yield [6]: > 1.9 mol/mol | Ratio [7]: 1 | Drug metabolism [8]: metabolite_detected
Structure (SMILES): CNc1ccc(C(=O)Oc2cc(O/N=[N+](\[O-])N(C)C)c([N+](=O)[O-])cc2C#N)cc1
IC50 (HL-60 [9]): 9 µM | IC50 (U-937): 6.5 µM | Activity (HL-60 [10]): Active | Activity (HL-60 [11]): Active | Activity (HL-60 [12]): Active | Activity (HL-60 [13]): Active
